Results reported in ChEMBL document CHEMBL1828600, “Derivatives of pyrrolo[3,4-d]pyridazinone, a new class of analgesic agents” (Eur J Med Chem, 2011).
Active and inactive are the calls of the source.

Experiments:
Mu-type opioid receptor = Mu-type opioid receptor (Rattus norvegicus, UniProt P33535); assay: Displacement of [3H]-dihydromorphine from mu opioid receptor in rat cerebral cortex by liquid scintillation counting; assay type: tissue-based
Method in brief: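 Rat cerebral cortex homogenised in 50 mM Tris-HCl pH 7.6, washed by centrifugation at 48,000 × g, preincubated 30 min at 37 °C to remove endogenous opioids. Membranes incubated with 0.2 nM [3H]dihydromorphine and 7–8 compound concentrations (10^-11–10^-4 M); nonspecific binding with levallorphan. Filtration on GF/C, two washes, scintillation counting, duplicates. Result given as Ki.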

Mus musculus [1] = organism: Mus musculus; assay: Ratio of acetylsalicylic acid ED50 to compound ED50 for analgesic activity in Albino-Swiss mouse assessed as protection against phenylbenzoquinone-induced writhing; assay type: functional
Method in brief: (§1)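 Mice (groups of 6–8) dosed i.p. at 3.125–50 mg/kg as 0.5% methylcellulose suspension; 30 min later 0.02% phenylbenzoquinone (ethanol–water 5:95) 0.25 ml i.p. Writhes counted for 10 min starting 5 min after irritant. % effect versus control writhing count; ED50 with confidence limits by Litchfield and Wilcoxon.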

Mus musculus [2] = assay: Analgesic activity in Albino-Swiss mouse assessed as protection against phenylbenzoquinone-induced writhing administered as ip 30 mins before phenylbenzoquinone challenge measured after 5 mins; assay type: functional; method in brief: as §1
Mus musculus [3] = assay: Analgesic activity in Albino-Swiss mouse assessed as inhibition of heat-induced paw licking or jumping behavior administered as ip measured after 30 mins for 45 secs by Eddy and Leimbach's hot plate method; assay type: functional
Method in brief: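 Compound i.p. in 0.5% methylcellulose suspension (10 ml/kg), groups of 6–8 mice. Placed on plate at 54–56 °C; latency to forepaw licking or jumping timed by stop-watch before and 30 min after dosing, 45 s cut-off. Latency prolongation compared statistically. Morphine 1, 3, 6 mg/kg and acetylsalicylic acid 100–400 mg/kg i.p. as references.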

[4] = Acute toxicity in ip dosed Albino-Swiss mouse; assay type: organism-based; settings: in vivo
Method in brief: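 Mice (20–24 g) given compound i.p. as 0.5% methylcellulose suspension, 10 ml/kg, in rising doses up to 2000 mg/kg; six animals per dose. Deaths counted at 24 h, general behaviour watched for 6 h. LD50 by Litchfield and Wilcoxon.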

Mus musculus [5] = organism: Mus musculus; assay: Ratio of morphine ED50 to compound ED50 for analgesic activity in Albino-Swiss mouse by Eddy and Leimbach's hot plate method; assay type: functional
Mus musculus [6] = assay: Toxicity in ip dosed Albino-Swiss mouse assessed as decrease in locomotor activity at hot plate test ED50 after 1 hr; assay type: organism-based; design: scale not given: the % may be the effect or the level left; settings: in vivo
Method in brief: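 Mice (Albino-Swiss, 20–24 g) received compound i.p. as a 0.5% methylcellulose suspension (10 ml/kg). After 30 min, each mouse was put alone for a 30-min session in a circular photoresistor actometer (30 cm diameter, two photocells, impulse counter), which counted movements.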

Mus musculus [7] = assay: Analgesic activity in Albino-Swiss mouse assessed as inhibition of heat-induced paw licking or jumping behavior at 200 mg/kg, ip measured after 30 mins for 45 secs by Eddy and Leimbach's hot plate method; assay type: functional, organism-based; design: dose 200 mg/kg
Method in brief: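 Albino-Swiss mice (20–24 g), groups of 6–8, dosed i.p. as a suspension in 0.5% methylcellulose (10 ml/kg). Each mouse was placed on a metal plate at 54–56 °C, and time to forepaw licking or jumping was stopwatch-timed before and 30 min after dosing, with a 45 s cut-off. Latency prolongation was compared by Student's t-test.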

Sequence of Mu-type opioid receptor (P33535 whole entry): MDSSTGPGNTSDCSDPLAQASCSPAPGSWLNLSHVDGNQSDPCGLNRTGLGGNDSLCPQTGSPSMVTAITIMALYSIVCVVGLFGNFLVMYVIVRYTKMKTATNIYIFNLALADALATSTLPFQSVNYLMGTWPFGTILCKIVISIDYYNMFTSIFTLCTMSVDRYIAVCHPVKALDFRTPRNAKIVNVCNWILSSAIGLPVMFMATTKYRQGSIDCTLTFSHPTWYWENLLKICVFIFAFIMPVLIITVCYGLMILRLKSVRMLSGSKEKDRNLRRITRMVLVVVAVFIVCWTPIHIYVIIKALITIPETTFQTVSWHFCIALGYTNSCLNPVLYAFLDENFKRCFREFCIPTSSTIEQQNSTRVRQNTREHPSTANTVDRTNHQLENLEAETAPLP

Structure (SMILES) | IC50 (Mu-type opioid receptor) | Ratio ED50 (Mus musculus [1]) | ED50 (Mus musculus [2]) | ED50 (Mus musculus [3]) | LD50 [4] | ED50 (Mus musculus [3]; 0.5 h) | Ratio ED50 (Mus musculus [5]) | Activity (Mus musculus [6]) | Ki (Mu-type opioid receptor) | inhibition (Mus musculus [7])
C=CCN1CC[C@]23CCCC[C@H]2[C@H]1Cc1ccc(O)cc13 [LEVALLORPHAN] | 0.000634 µM | – | – | – | – | – | – | – | – | –
Cc1c2c(=O)[nH]n(CCN3CCC(Cc4ccccc4)CC3)c(=O)c2c(C)n1-c1ccccc1 | – | 100 | 1.91 mg/kg | inactive | > 2000 mg/kg | – | – | – | – | –
Cc1c2c(=O)[nH]n(CCN3CCN(c4ccccc4Cl)CC3)c(=O)c2c(C)n1-c1ccccc1 | – | 100 | 3.77 mg/kg | inactive | > 2000 mg/kg | – | – | – | – | –
CN1CC[C@]23c4c5ccc(O)c4O[C@H]2[C@@H](O)C=C[C@H]3[C@H]1C5 [MORPHINE] | – | – | 2.44 mg/kg | – | – | 3.5 mg/kg | – | – | – | –
Cc1c2c(OCCCN3CCN(c4ccccc4)CC3)nn(C)c(=O)c2c(C)n1-c1ccccc1 | – | – | 7.9 mg/kg | inactive | 1420 mg/kg | – | – | – | – | –
Cc1c2c(=O)[nH]n(CCN3CCN(c4ccccc4)CC3)c(=O)c2c(C)n1-c1ccccc1 | – | 100 | 1.48 mg/kg | inactive | > 2000 mg/kg | – | – | – | – | –
COc1ccccc1N1CCN(CCCOc2nn(C)c(=O)c3c(C)n(-c4ccccc4)c(C)c23)CC1 | – | – | 11.2 mg/kg | inactive | > 2000 mg/kg | – | – | – | – | –
Cc1c2c(=O)[nH]n(CCN3CCN(c4ccccc4F)CC3)c(=O)c2c(C)n1-c1ccccc1 | 24.2 µM | 100 | 0.31 mg/kg | – | > 2000 mg/kg | 15 mg/kg | 3 | 20% | 11.1 µM | –
Cc1ccc(Cl)cc1N1CCN(CCn2[nH]c(=O)c3c(C)n(-c4ccccc4)c(C)c3c2=O)CC1 | 5.6 µM | 100 | 0.55 mg/kg | – | > 2000 mg/kg | 10.3 mg/kg | 3 | 45% | 2.6 µM | –
Cc1c2c(=O)[nH]n(CCN3CCN(Cc4ccccc4)CC3)c(=O)c2c(C)n1-c1ccccc1 | – | 100 | 0.04 mg/kg | inactive | > 2000 mg/kg | – | – | – | – | –
CC(=O)Oc1ccccc1C(=O)O | – | – | – | – | – | – | – | – | – | inactive
Cc1c2c(=O)[nH]n(CCN3CCN(C/C=C/c4ccccc4)CC3)c(=O)c2c(C)n1-c1ccccc1 | – | 100 | 1.25 mg/kg | inactive | > 2000 mg/kg | – | – | – | – | –
COc1cccc(C2(O)CCCCC2CN(C)C)c1 (centres undefined) [TRAMADOL] | – | – | – | – | – | – | – | – | 2.4 µM | –
Cc1c2c(=O)[nH]n(CCN3CCN(c4ccccn4)CC3)c(=O)c2c(C)n1-c1ccccc1 | – | 100 | 6.84 mg/kg | inactive | > 2000 mg/kg | – | – | – | – | –
Cc1c2c(=O)[nH]n(CCN3CCN(Cc4ccc5c(c4)OCO5)CC3)c(=O)c2c(C)n1-c1ccccc1 | – | 100 | 1.92 mg/kg | inactive | > 2000 mg/kg | – | – | – | – | –
Cc1c2c(=O)[nH]n(CCN3CCN(C(c4ccccc4)c4ccccc4)CC3)c(=O)c2c(C)n1-c1ccccc1 | – | 100 | 1.83 mg/kg | inactive | > 2000 mg/kg | – | – | – | – | –
Cc1c2c(=O)[nH]n(CCN3CCN(c4cccc(C(F)(F)F)c4)CC3)c(=O)c2c(C)n1-c1ccccc1 | – | 100 | 1.23 mg/kg | – | > 2000 mg/kg | 15.9 mg/kg | 3 | 20% | – | –
COc1ccccc1N1CCN(CCn2[nH]c(=O)c3c(C)n(-c4ccccc4)c(C)c3c2=O)CC1 | – | 100 | 8.02 mg/kg | inactive | > 2000 mg/kg | – | – | – | – | –
